Assay results from ChEMBL document CHEMBL1641462, “Synthesis and in vivo evaluation of ¹⁸F-fluoroethyl GF120918 and XR9576 as positron emission tomography probes for assessing the function of drug efflux transporters” (Bioorg Med Chem, 2011).

Key:
Pancreas [1] = assay: Biodistribution in FVB mouse pancreas assessed per gram of tissue at 1 to 4.8 MBq, iv after 5 mins; assay type: ADME, organism-based; details: in vivo
Summary of the method: (§1)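 Male FVB mice (8–10 weeks, 25–29 g) given tracer 1.0–4.8 MBq/7.1–34 pmol iv; killed by cervical dislocation at set times (n = 4 per group). Blood by heart puncture; tissues dissected, weighed and gamma counted. Radioactivity decay-corrected to injection time, expressed as %ID/g, mean ± SD.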

Bone [2] = assay: Biodistribution in FVB mouse bone assessed per gram of tissue at 1 to 4.8 MBq, iv after 60 mins; assay type: ADME, organism-based, Bone element; details: in vivo, 1 h
Summary of the method: (§2)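 Male FVB mice (8–10 weeks, 25–29 g) received tracer iv (1.0–4.8 MBq, 7.1–34 pmol). Killed by cervical dislocation at 5, 15, 30, 60 or 90 min. Blood taken by heart puncture; tissues dissected, weighed and gamma-counted. Activity decay-corrected to injection time and given as %ID/g; mean ± SD, n = 4 per time point.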

Kidney [3] = assay: Biodistribution in FVB mouse kidney assessed per gram of tissue at 1 to 4.8 MBq, iv after 30 mins; assay type: ADME, organism-based; details: in vivo, 0.5 h; summary of the method: as §2
Brain [4] = assay: Biodistribution in FVB mouse brain assessed per gram of tissue at 1 to 4.8 MBq, iv after 90 mins; assay type: ADME, organism-based; details: in vivo, 1.5 h; summary of the method: as §2
Brain [5] = assay: Biodistribution in BCRP knockout mouse brain at 3.3 to 4.9 MBq, iv after up to 60 mins; assay type: ADME, organism-based; details: in vivo, 1 h
Bone [6] = assay: Biodistribution in FVB mouse bone assessed per gram of tissue at 1 to 4.8 MBq, iv after 30 mins; assay type: ADME, organism-based, Bone element; details: in vivo, 0.5 h; summary of the method: as §2
Bone [7] = assay: Biodistribution in FVB mouse bone assessed per gram of tissue at 1 to 4.8 MBq, iv after 15 mins; assay type: ADME, organism-based, Bone element; details: in vivo, 0.25 h; summary of the method: as §2
Pancreas [8] = assay: Biodistribution in FVB mouse pancreas assessed per gram of tissue at 1 to 4.8 MBq, iv after 90 mins; assay type: ADME, organism-based; details: in vivo, 1.5 h; summary of the method: as §1
Kidney [9] = assay: Biodistribution in FVB mouse kidney assessed per gram of tissue at 1 to 4.8 MBq, iv after 90 mins; assay type: ADME, organism-based; details: in vivo, 1.5 h; summary of the method: as §2
Brain [10] = assay: Biodistribution in FVB mouse brain assessed per gram of tissue at 1 to 4.8 MBq, iv after 30 mins; assay type: ADME, organism-based; details: in vivo, 0.5 h; summary of the method: as §2
Muscle tissue = assay: Biodistribution in FVB mouse muscle assessed per gram of tissue at 1 to 4.8 MBq, iv after 15 mins; assay type: ADME, organism-based; details: in vivo, 0.25 h; summary of the method: as §2
Lung = assay: Biodistribution in FVB mouse lung assessed per gram of tissue at 1 to 4.8 MBq, iv after 60 mins; assay type: ADME, organism-based; details: in vivo, 1 h; summary of the method: as §2
Heart [11] = assay: Biodistribution in FVB mouse heart assessed per gram of tissue at 1 to 4.8 MBq, iv after 5 mins; assay type: ADME, organism-based; details: in vivo; summary of the method: as §2
Liver [12] = assay: Biodistribution in FVB mouse liver assessed per gram of tissue at 1 to 4.8 MBq, iv after 90 mins; assay type: ADME, organism-based; details: in vivo, 1.5 h; summary of the method: as §2
Blood [13] = assay: AUC (0 to 60 mins) in P-gp knockout mouse blood at 2.8 to 5.6 MBq, iv; assay type: ADME, tissue-based
Summary of the method: (§3)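 Small-animal PET in male wild-type and knockout mice under isoflurane (1.0–1.5%), prone on the scanner bed. Tracer (2.8–5.6 MBq, 20–40 pmol) given iv, with or without co-injected GF120918 at 5 mg/kg. Dynamic 60-min list-mode scan. Decay-corrected SUV read from ROIs on brain, and on the ventricular cavity for blood. AUC taken over 0–60 min in SUV·min; n = 4 per group.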

[14] = Fold increase in testis-to-blood ratio of drug level in FVB mouse at 1 to 4.8 MBq, iv co-administered with 5 mg/kg, iv of GF120918; details: testis and blood, with GF120918, 5 mg/kg iv
Brain [15] = assay: Ratio of AUC (0 to 60 mins) in P-gp/BCRP knockout mouse brain to AUC (0 to 60 mins) in wild type mouse brain at 2.8 to 5.6 MBq, iv; assay type: ADME, organism-based; details: in vivo
[16] = Fold increase in brain-to-blood ratio of drug level in FVB mouse at 1 to 4.8 MBq, iv co-administered with 5 mg/kg, iv of GF120918; details: brain and blood, with GF120918, 5 mg/kg iv
Plasma = assay: Metabolic stability in FVB mouse plasma assessed as recovery of radioactivity at 1 to 4.8 MBq, iv by HPLC analysis; assay type: ADME, organism-based; details: in vivo
Summary of the method: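 Brain homogenate or plasma from tracer plus GF120918 (5 mg/kg) co-injected FVB mice deproteinized with equal volume ice-cold acetonitrile; radioactivity in supernatant, precipitate and HPLC waste gamma counted to give recovery, mean ± SD (n = 7).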

Kidney [17] = assay: Biodistribution in FVB mouse kidney assessed per gram of tissue at 1 to 4.8 MBq, iv after 60 mins; assay type: ADME, organism-based; details: in vivo, 1 h; summary of the method: as §2
Spleen [18] = assay: Biodistribution in FVB mouse spleen assessed per gram of tissue at 1 to 4.8 MBq, iv after 90 mins; assay type: ADME, organism-based; details: in vivo, 1.5 h; summary of the method: as §1
Liver [19] = assay: Biodistribution in FVB mouse liver assessed per gram of tissue at 1 to 4.8 MBq, iv after 60 mins; assay type: ADME, organism-based; details: in vivo, 1 h; summary of the method: as §2
Blood [20] = assay: AUC (0 to 60 mins) in P-gp/BCRP knockout mouse blood at 2.8 to 5.6 MBq, iv; assay type: ADME, tissue-based; summary of the method: as §3
[21] = Biodistribution in FVB mouse small intestine assessed per gram of tissue at 1 to 4.8 MBq, iv after 5 mins; assay type: ADME, organism-based; details: in vivo; summary of the method: as §1
Liver [22] = assay: Biodistribution in FVB mouse liver assessed per gram of tissue at 1 to 4.8 MBq, iv after 5 mins; assay type: ADME, organism-based; details: in vivo; summary of the method: as §2
Brain [23] = assay: Ratio of AUC (0 to 60 mins) in P-gp knockout mouse brain to AUC (0 to 60 mins) in wild type mouse brain at 2.8 to 5.6 MBq, iv; assay type: ADME, organism-based; details: in vivo
Heart [24] = assay: Biodistribution in FVB mouse heart assessed per gram of tissue at 1 to 4.8 MBq, iv after 90 mins; assay type: ADME, organism-based; details: in vivo, 1.5 h; summary of the method: as §2
Spleen [25] = assay: Biodistribution in FVB mouse spleen assessed per gram of tissue at 1 to 4.8 MBq, iv after 5 mins; assay type: ADME, organism-based; details: in vivo; summary of the method: as §1
Pancreas [26] = assay: Biodistribution in FVB mouse pancreas assessed per gram of tissue at 1 to 4.8 MBq, iv after 15 mins; assay type: ADME, organism-based; details: in vivo, 0.25 h; summary of the method: as §1
Brain [27] = assay: AUC (0 to 60 mins) in P-gp knockout mouse brain at 2.8 to 5.6 MBq, iv; assay type: ADME, organism-based; details: in vivo; summary of the method: as §3
Pancreas [28] = assay: Biodistribution in FVB mouse pancreas assessed per gram of tissue at 1 to 4.8 MBq, iv after 60 mins; assay type: ADME, organism-based; details: in vivo, 1 h; summary of the method: as §1
Heart [29] = assay: Biodistribution in FVB mouse heart assessed per gram of tissue at 1 to 4.8 MBq, iv after 15 mins; assay type: ADME, organism-based; details: in vivo, 0.25 h; summary of the method: as §2
Brain [30] = assay: AUC (0 to 60 mins) in BCRP knockout mouse brain at 2.8 to 5.6 MBq, iv; assay type: ADME, organism-based; details: in vivo; summary of the method: as §3
Spleen [31] = assay: Biodistribution in FVB mouse spleen assessed per gram of tissue at 1 to 4.8 MBq, iv after 30 mins; assay type: ADME, organism-based; details: in vivo, 0.5 h; summary of the method: as §1
Kidney [32] = assay: Biodistribution in FVB mouse kidney assessed per gram of tissue at 1 to 4.8 MBq, iv after 5 mins; assay type: ADME, organism-based; details: in vivo; summary of the method: as §2

| Drug uptake (Pancreas [1]) [% ID/g] | Drug uptake (Bone [2]) [% ID/g] | Drug uptake (Kidney [3]) [% ID/g] | Drug uptake (Brain [4]) [% ID/g] | Activity (Brain [5]) | Drug uptake (Bone [6]) [% ID/g] | Drug uptake (Bone [7]) [% ID/g] | Drug uptake (Pancreas [8]) [% ID/g] | Drug uptake (Kidney [9]) [% ID/g] | Drug uptake (Brain [10]) [% ID/g] | Drug uptake (Muscle tissue) [% ID/g] | Drug uptake (Lung) [% ID/g] | Drug uptake (Heart [11]) [% ID/g] | Drug uptake (Liver [12]) [% ID/g] | AUC (Blood [13]) [SUV·min] | Fold increase [14] | Ratio AUC (Brain [15]) | Fold increase [16] | Stability (Plasma) [%] | Drug uptake (Kidney [17]) [% ID/g] | Structure (SMILES) | further results |
| --- | --- | --- | --- | --- | --- | --- | --- | --- | --- | --- | --- | --- | --- | --- | --- | --- | --- | --- | --- | --- | --- |
| 6.12 | 1.43 | 19.45 | 0.13 | Active | 1.63 | 1.66 | 15.21 | 19.98 | 0.14 | 1.18 | 6.16 | 6.65 | 14.82 | 23.5 | 7 | 9 | 10 | 94.1 | 23.44 | COc1cc2c(cc1OC)CN(CCc1ccc(NC(=O)c3cccc4c(=O)c5cccc(OCC[18F])c5[nH]c34)cc1)CC2 | Drug uptake (Spleen [18]): 4.71 % ID/g; Drug uptake (Liver [19]): 11.6 % ID/g; AUC (Blood [20]): 25 SUV·min; Drug uptake [21]: 4.51 % ID/g; Drug uptake (Liver [22]): 4.88 % ID/g; Ratio AUC (Brain [23]): 2.4; Drug uptake (Heart [24]): 0.85 % ID/g; Drug uptake (Spleen [25]): 4.76 % ID/g; Drug uptake (Pancreas [26]): 9.68 % ID/g; SUV (Brain [27]): 10.6; Drug uptake (Pancreas [28]): 15.14 % ID/g; Drug uptake (Heart [29]): 2.43 % ID/g; SUV (Brain [30]): 5; Drug uptake (Spleen [31]): 5.82 % ID/g; Drug uptake (Kidney [32]): 20.65 % ID/g |
| 6.05 | 1.62 | 11.34 | 0.1 | Active | 1.45 | 1.85 | 13.56 | 10.17 | 0.11 | 1.61 | 16.06 | 7.44 | 22.18 | 45 | 5 | 8.3 | 10 | 95.3 | 11.29 | COc1cc(NC(=O)c2cnc3ccccc3c2)c(C(=O)Nc2ccc(CCN3CCc4cc(OC)c(OCC[18F])cc4C3)cc2)cc1OC | Drug uptake (Spleen [18]): 7.42 % ID/g; Drug uptake (Liver [19]): 25.4 % ID/g; AUC (Blood [20]): 33.9 SUV·min; Drug uptake [21]: 5.67 % ID/g; Drug uptake (Liver [22]): 29.33 % ID/g; Ratio AUC (Brain [23]): 2.3; Drug uptake (Heart [24]): 1.74 % ID/g; Drug uptake (Spleen [25]): 5.12 % ID/g; Drug uptake (Pancreas [26]): 8.27 % ID/g; SUV (Brain [27]): 9.1; Drug uptake (Pancreas [28]): 12.45 % ID/g; Drug uptake (Heart [29]): 3.49 % ID/g; SUV (Brain [30]): 6.5; Drug uptake (Spleen [31]): 6.34 % ID/g; Drug uptake (Kidney [32]): 18 % ID/g |
